In paper PMC3952852 (Molecular Biology of the Cell, 2014):
Values belong to the compound of their own block, whether it stands above or below them.

Columns and labels:
[1] = tested on: P-cofilin in N1E-115 cells; assay: cofilin phosphorylation immunoblot in LIMK1-CFP-overexpressing N1E-115 cells; assay type: cell-based; settings: 30 min
[2] = tested on: JCaM1.6 cells; assay: CXCL12-induced chemotaxis, Transwell, JCaM1.6 cells; assay type: cell-based; settings: Lck-deficient JCaM1.6, pretreated 30 min, 5 nM CXCL12, 3 h
How it was run: (§1)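 Cells at 2×10^6 cells/ml in RPMI1640 with 0.5% BSA were pretreated 30 min at room temperature with test compound or vehicle (final 0.3% DMSO). 2×10^5 cells went into the upper well (5-µm pore Transwell). The lower well held RPMI, 0.5% BSA, 5 nM CXCL12 and compound or vehicle. After 3 h at 37°C, migrated cells in the lower well were counted. Mean ± SD of four independent experiments; one-way ANOVA with Dunnett's test.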

[3] = tested on: P-cofilin in Vero 2-2 cells; assay: 2D gel analysis of 32P-labeled phospho-proteins in whole cell lysates; assay type: cell-based; settings: 10 μM, 5 h
[4] = tested on: Jurkat cells; assay: CXCL12-induced lamellipodium formation in Jurkat cells; assay type: cell-based; settings: Dam 30 min, then 5 nM CXCL12 for 20 min
How it was run: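 Jurkat cells were given 5 µM test compound or vehicle for 30 min, then 5 nM CXCL12 for 20 min. They were fixed and stained with rhodamine–phalloidin for F-actin, then scored into three classes: large lamellipodia, small lamellipodia, or round without lamellipodium. 200–300 cells were counted per experiment. Class percentages are mean ± SD of three independent experiments.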

[5] = target: T1, LIMK1 (Homo sapiens, UniProt P53667); assay type: biochemical; settings: range of inhibitor concentrations
T1 sequence (P53667 whole entry): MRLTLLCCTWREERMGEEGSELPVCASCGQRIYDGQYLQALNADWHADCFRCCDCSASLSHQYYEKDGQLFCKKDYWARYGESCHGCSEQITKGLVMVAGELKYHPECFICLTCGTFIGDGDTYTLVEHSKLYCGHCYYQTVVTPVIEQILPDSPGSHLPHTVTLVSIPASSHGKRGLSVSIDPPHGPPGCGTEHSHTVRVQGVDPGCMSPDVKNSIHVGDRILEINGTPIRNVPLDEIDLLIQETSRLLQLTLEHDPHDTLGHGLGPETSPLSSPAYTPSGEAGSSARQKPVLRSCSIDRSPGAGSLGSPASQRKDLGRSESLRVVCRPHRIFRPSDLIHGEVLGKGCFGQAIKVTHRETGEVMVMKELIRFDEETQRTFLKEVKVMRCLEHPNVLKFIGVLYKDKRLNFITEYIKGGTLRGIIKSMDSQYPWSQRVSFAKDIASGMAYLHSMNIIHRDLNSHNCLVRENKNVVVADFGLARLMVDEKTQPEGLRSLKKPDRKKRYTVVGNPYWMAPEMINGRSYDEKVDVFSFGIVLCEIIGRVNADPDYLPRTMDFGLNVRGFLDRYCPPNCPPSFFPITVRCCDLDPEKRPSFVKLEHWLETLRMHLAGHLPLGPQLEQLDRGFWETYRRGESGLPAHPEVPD

[6] = target: ROCK (Homo sapiens, UniProt Q13464); assay: in vitro kinase assay, ROCK; assay type: biochemical
ROCK, sequence (Q13464 1-727): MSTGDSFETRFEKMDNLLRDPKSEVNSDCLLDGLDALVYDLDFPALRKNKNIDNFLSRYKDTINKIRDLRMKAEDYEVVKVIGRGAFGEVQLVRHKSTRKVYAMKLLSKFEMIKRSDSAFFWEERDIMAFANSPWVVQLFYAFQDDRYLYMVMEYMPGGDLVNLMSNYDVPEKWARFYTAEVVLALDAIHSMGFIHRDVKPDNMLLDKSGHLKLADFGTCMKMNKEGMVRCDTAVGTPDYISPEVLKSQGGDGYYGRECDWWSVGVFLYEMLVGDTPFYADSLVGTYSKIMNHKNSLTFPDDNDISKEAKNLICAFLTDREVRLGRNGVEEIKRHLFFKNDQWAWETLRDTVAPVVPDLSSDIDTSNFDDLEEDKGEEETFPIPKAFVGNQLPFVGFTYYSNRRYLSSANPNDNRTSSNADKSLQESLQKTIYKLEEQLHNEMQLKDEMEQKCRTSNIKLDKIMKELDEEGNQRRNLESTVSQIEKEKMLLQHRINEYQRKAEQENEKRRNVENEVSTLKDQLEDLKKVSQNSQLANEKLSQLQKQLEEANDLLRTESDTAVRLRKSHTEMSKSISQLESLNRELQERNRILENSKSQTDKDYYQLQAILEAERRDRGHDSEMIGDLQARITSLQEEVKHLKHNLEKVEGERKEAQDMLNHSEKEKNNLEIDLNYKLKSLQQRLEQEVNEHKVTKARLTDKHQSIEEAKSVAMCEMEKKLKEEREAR

[7] = tested on: P-cofilin in Jurkat cells; assay: CXCL12-induced cofilin phosphorylation in Jurkat cells; assay type: cell-based; settings: 5 nM CXCL12 for 5 min
How it was run: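 Jurkat cells (RPMI, 10% FCS) were stimulated with 5 nM CXCL12 for 5 min. Lysates in HEPES pH 7.4 lysis/kinase buffer were immunoblotted for P-cofilin, cofilin, P-MAPK and MAPK. P-cofilin was expressed relative to control cells, set at 1.0.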

[8] = tested on: epidermal Langerhans cells; assay: hapten; assay type: in vivo, mouse; settings: 20 μM topical
How it was run: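 BALB/c mice (8–10 wk): each ear painted with 20 µl of 20 µM test compound in 2% DMSO in 1:4 acetone/olive oil, or vehicle. 30 min later, 20 µl 3% TNCB or vehicle applied, ± 20 µM compound; repainted at 12 h; ears taken 24 h post-TNCB. NH4SCN-separated, acetone-fixed epidermal sheets stained with FITC anti-I-Ad; confocal imaging, 15 areas/ear; five experiments, mean ± SD, ANOVA/Dunnett.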

[9] = tested on: MDA-MB-231 cells; assay: serum-induced Matrigel invasion assay, MDA-MB-231 cells; assay type: cell-based, human; settings: MDA-MB-231, Matrigel, 15 h
How it was run: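 MDA-MB-231 cells (2×10^5 cells/ml) were serum-starved 3 h and resuspended in serum-free DMEM. They were pretreated 30 min at room temperature with test compound or vehicle (final 0.3% DMSO). Transwell inserts (8-µm pore) were coated with 50 µg Matrigel for 1 h at 37°C and washed three times with DMEM. 2×10^4 cells were loaded, with serum in the lower chamber. After 15 h, invaded cells on the lower membrane face were counted. Mean ± SD of six independent experiments; Dunnett's test.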

[10] = target: PKCα (Homo sapiens, UniProt P17252); assay: in vitro kinase assay, PKCα; assay type: biochemical
[11] = tested on: P-MAPK in Jurkat cells; assay: CXCL12-induced MAPK phosphorylation in Jurkat cells; assay type: cell-based; settings: 5 nM CXCL12 for 5 min
How it was run: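 Jurkat cells grown in RPMI with 10% FCS were stimulated with 5 nM CXCL12 for 5 min, with or without test compound. Cells were lysed in HEPES pH 7.4 lysis/kinase buffer containing NP-40, NaF, Na3VO4 and protease inhibitors. Lysates were immunoblotted for P-MAPK and total MAPK, alongside P-cofilin and cofilin.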

[12] = target: PAK3 (Homo sapiens, UniProt O75914); assay: in vitro kinase assay, PAK3; assay type: biochemical
PAK3, sequence (O75914 177-559, species assumed): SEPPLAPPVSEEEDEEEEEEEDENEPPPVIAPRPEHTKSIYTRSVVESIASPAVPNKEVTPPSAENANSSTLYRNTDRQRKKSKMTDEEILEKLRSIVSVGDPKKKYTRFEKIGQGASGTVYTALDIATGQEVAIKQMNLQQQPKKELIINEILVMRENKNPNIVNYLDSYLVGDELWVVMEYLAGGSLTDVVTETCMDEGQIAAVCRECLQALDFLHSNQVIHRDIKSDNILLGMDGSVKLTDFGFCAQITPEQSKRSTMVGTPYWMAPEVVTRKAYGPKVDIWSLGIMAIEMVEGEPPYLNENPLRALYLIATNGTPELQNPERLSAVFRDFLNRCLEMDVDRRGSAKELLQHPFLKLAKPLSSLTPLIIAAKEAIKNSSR

[13] = tested on: Jurkat cells; assay: CXCL12-induced chemotaxis, Transwell, Jurkat cells; assay type: cell-based; settings: pretreated 30 min, 5 nM CXCL12, 3 h
How it was run: as §1

[14] = target: Src (Homo sapiens, UniProt P12931); assay: in vitro kinase assay, active Src; assay type: biochemical
Src, sequence (P12931 270-523 limits assumed): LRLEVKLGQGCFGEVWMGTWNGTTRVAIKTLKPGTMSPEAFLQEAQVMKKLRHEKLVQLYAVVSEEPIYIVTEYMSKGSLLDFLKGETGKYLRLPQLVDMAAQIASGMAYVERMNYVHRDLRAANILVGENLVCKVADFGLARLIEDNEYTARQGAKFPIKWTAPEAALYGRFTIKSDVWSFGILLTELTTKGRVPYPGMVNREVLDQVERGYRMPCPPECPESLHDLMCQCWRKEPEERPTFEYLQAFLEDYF

[15] = target: CaMKIα (Homo sapiens, UniProt Q14012); assay: in vitro kinase assay, CaMKIα; assay type: biochemical
CaMKIα, sequence (Q14012 1-293, species assumed): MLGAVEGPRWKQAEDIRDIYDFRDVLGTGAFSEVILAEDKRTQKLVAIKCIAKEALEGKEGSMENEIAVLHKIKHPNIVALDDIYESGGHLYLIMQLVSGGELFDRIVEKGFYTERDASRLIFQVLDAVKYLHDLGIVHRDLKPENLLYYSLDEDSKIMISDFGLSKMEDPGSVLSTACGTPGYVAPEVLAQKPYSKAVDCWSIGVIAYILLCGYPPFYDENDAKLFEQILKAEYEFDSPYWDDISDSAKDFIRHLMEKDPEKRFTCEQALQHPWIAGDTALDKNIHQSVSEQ

[16] = target: T1, LIMK1; assay: in vitro kinase assay, LIMK1; assay type: biochemical; settings: cofilin substrate; for effect on the kinase activity of LIMK1: concentrations of 1–30 μM
[17] = tested on: Lck; settings: read-out: IC50 for Lck; ref Jayasuriya et al., 1992; cited from earlier work

- concentration range inhibiting the kinase activity of LIMK1 in detailed in vitro BiFC assays [5]: 5 to 10 µM
- IC50 [6]: > 20 µM
- IC50 [10]: > 20 µM
- IC50 [12]: > 20 µM
- IC50 [14]: > 20 µM
- IC50 [15]: > 20 µM
Structure (SMILES): COc1c(C=O)c(O)cc2c1C(=O)c1ccccc1C2=O [Dam, 3-hydroxy-1-methoxy-9,10-dioxoanthraquinone-2-carbaldehyde]
- concentration range significantly decreasing P-cofilin level [1]: 5 to 10 µM
- concentration range inhibiting CXCL12-induced chemotaxis [2]: 3 to 10 µM
- amount of P-cofilin in treated cells compared with untreated cells [3]: decreased
- effect on lamellipodium formation after CXCL12 stimulation [4]: fewer cells with large lamellipodial protrusions and more cells with small or no lamellipodial protrusions
- concentration range suppressing CXCL12-induced increase of P-cofilin [7]: 3 to 10 µM
- effect on hapten-induced Langerhans cell size changes ([8]; TNCB): no apparent effect
- effect on Langerhans cell density of control ears ([8]; no TNCB): no effect
- concentration range significantly suppressing serum-induced invasion [9]: 3 to 10 µM
- effect on increase in P-MAPK after CXCL12 stimulation [11]: unaffected
- concentration range inhibiting CXCL12-induced chemotaxis [13]: 3 to 10 µM

- effect of hydroxylamine alone on LIMK1 activity ([16]; LIMK1-CFP): no effect
Structure (SMILES): NO [Hydroxylamine, hydroxylamine]

- effect on the kinase activity of LIMK1 [16]: no appreciable effect
Structure (SMILES): Cc1cc(O)c2c(c1)C(=O)c1cc(O)cc(O)c1C2=O [emodin]
- IC50 [17]: 18.5 µM

Structure (SMILES): O=C1c2c(O)ccc(O)c2C(=O)c2c(NCCNCCO)ccc(NCCNCCO)c21 [mitoxantrone]
- effect on the kinase activity of LIMK1 [16]: no appreciable effect
